≈ marks a conversion by molar mass, not a printed value.

Tested on in the first test: not listed separately
Briefly: Selectivity index, Ratio of IC50 for human Vero cells to MIC99 for multidrug resistant Mycobacterium tuberculosis. Format: functional.
As for `CC1COc2c(N3CCn4cc(C(=O)O)nc4C3)c(F)c([N+](=O)[O-])c3c(=O)c(C(=O)O)cn1c23` (stereo not given), the Selectivity index is reported as greater than 1467.

In the next test the test system is Mycobacterium tuberculosis. Briefly: Antimycobacterial activity against multidrug resistant Mycobacterium tuberculosis by agar dilution method. In kind it is functional. Put shortly:
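MIC99 was taken as the lowest concentration giving complete inhibition of bacterial growth.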
For orientation: In agar dilution, organisms are placed on agar that contains the substance at set levels.
As for `CC1COc2c(N3CCN(C(c4ccccc4)c4ccc(Cl)cc4)CC3)c(F)c([N+](=O)[O-])c3c(=O)c(C(=O)O)cn1c23` (stereo not given), the MIC99 (in general, an inhibitory concentration at the 99% level, which refers to growth in some studies and to a panel of isolates in others) was 2.63 µM (≈ 1.56 µg/mL).
Same read-out and setting: the value for `CC1COc2c(N3CCN(C(=O)c4ccco4)CC3)c(F)c([N+](=O)[O-])c3c(=O)c(C(=O)O)cn1c23` (stereo not given) was 1.6 µM (≈ 0.778 µg/mL); that for `COc1cc2c(cc1OC)CN(c1c(F)c([N+](=O)[O-])c3c(=O)c(C(=O)O)cn4c3c1OCC4C)CC2` (stereo not given) was 3.12 µM (≈ 1.56 µg/mL).
Regarding `CC1COc2c(N3CCn4cc(C(=O)O)nc4C3)c(F)c(N)c3c(=O)c(C(=O)O)cn1c23` (stereo not given), the MIC99 came out at 1.76 µM (≈ 0.78 µg/mL).
Same read-out and setting: the value for `CC1COc2c(N3CCC4(CC3)OCCO4)c(F)c([N+](=O)[O-])c3c(=O)c(C(=O)O)cn1c23` (stereo not given) was 0.09 µM (≈ 0.0404 µg/mL).
The same measure, in the same setting: the value for `CC1COc2c(N3CCC4(CC3)OCCO4)c(F)cc3c(=O)c(C(=O)O)cn1c23` (stereo not given) was 0.09 µM (≈ 0.0364 µg/mL); that for `CC1COc2c(N3CCN(C(=O)C4COc5ccccc5O4)CC3)c(F)c([N+](=O)[O-])c3c(=O)c(C(=O)O)cn1c23` (stereo not given) was 1.41 µM (≈ 0.782 µg/mL); that for `CC1COc2c(N3CCn4cc(C(=O)O)nc4C3)c(F)cc3c(=O)c(C(=O)O)cn1c23` (stereo not given) was 0.44 µM (≈ 0.188 µg/mL).
The compound `CC1COc2c(N3CCC(n4c(=O)[nH]c5cc(Cl)ccc54)CC3)c(F)cc3c(=O)c(C(=O)O)cn1c23` (stereo not given) gave an MIC99 of 0.76 µM (≈ 0.39 µg/mL).
Still for that read-out and setting: the value for `CC1COc2c(N3CCC(O)(c4ccc(Cl)cc4)CC3)c(F)c([N+](=O)[O-])c3c(=O)c(C(=O)O)cn1c23` (stereo not given) was 3.01 µM (≈ 1.56 µg/mL).
Same read-out and setting: the value for `CC1CN(c2c(F)c([N+](=O)[O-])c3c(=O)c(C(=O)O)cn4c3c2OCC4C)CC(C)O1` (stereo not given) was 3.7 µM (≈ 1.56 µg/mL).
The compound `CC1CN(c2c(F)cc3c(=O)c(C(=O)O)cn4c3c2OCC4C)CC(C)O1` (stereo not given) displayed an MIC99 of 8.3 µM (≈ 3.12 µg/mL).
On the same count and under the same terms, the value for `CC1COc2c(N3CCN(Cc4ccc5c(c4)OCO5)CC3)c(F)c([N+](=O)[O-])c3c(=O)c(C(=O)O)cn1c23` (stereo not given) was 5.95 µM (≈ 3.13 µg/mL); that for `CC1COc2c(N3CCc4ccccc4C3C(=O)NC(C)(C)C)c(F)c([N+](=O)[O-])c3c(=O)c(C(=O)O)cn1c23` (stereo not given) was 1.45 µM (≈ 0.781 µg/mL).
On the same count and under the same terms, the value for `CC1COc2c(N3CCC4(CC3)OCCO4)c(F)c(N)c3c(=O)c(C(=O)O)cn1c23` (stereo not given) was 3.72 µM (≈ 1.56 µg/mL); that for `CC1COc2c(N3CCSCC3)c(F)c([N+](=O)[O-])c3c(=O)c(C(=O)O)cn1c23` (stereo not given) was 1.91 µM (≈ 0.782 µg/mL); that for `CC1COc2c(N3CCc4ccccc4C3C(=O)NC(C)(C)C)c(F)cc3c(=O)c(C(=O)O)cn1c23` (stereo not given) was 3.16 µM (≈ 1.56 µg/mL).
Same read-out and setting: the value for `CC1COc2c(N3CCSCC3)c(F)cc3c(=O)c(C(=O)O)cn1c23` (stereo not given) was 8.59 µM (≈ 3.13 µg/mL); that for `CC1COc2c(N3CCN(C)C(c4ccccc4)C3)c(F)c([N+](=O)[O-])c3c(=O)c(C(=O)O)cn1c23` (stereo not given) was 3.23 µM (≈ 1.56 µg/mL); that for `CC1COc2c(N3CCn4cc(C(=O)O)nc4C3)c(F)c([N+](=O)[O-])c3c(=O)c(C(=O)O)cn1c23` (stereo not given) was 0.09 µM (≈ 0.0426 µg/mL).
Consider `CC1COc2c(N3CCC(n4c(=O)[nH]c5cc(Cl)ccc54)CC3)c(F)c([N+](=O)[O-])c3c(=O)c(C(=O)O)cn1c23` (stereo not given), for which the MIC99 was found to be 0.34 µM (≈ 0.19 µg/mL).
Still for that read-out and setting: the value for `COc1cc2c(cc1OC)CN(c1c(F)cc3c(=O)c(C(=O)O)cn4c3c1OCC4C)CC2` (stereo not given) was 3.43 µM (≈ 1.56 µg/mL); that for `NNC(=O)c1ccncc1` [ISONIAZID] was 45.6 µM (≈ 6.25 µg/mL); that for `CC1COc2c(N3CCN(C)CC3)c(F)cc3c(=O)c(C(=O)O)cn1c23` (stereo not given) [OFLOXACIN] was 34.6 µM (≈ 12.5 µg/mL).

Source of the values: ChEMBL document CHEMBL1141647, “Novel ofloxacin derivatives: synthesis, antimycobacterial and toxicological evaluation” (Bioorg Med Chem Lett, 2008).
